Reference: ChEMBL document CHEMBL2157878, “In vitro cellular uptake and dimerization of signal transducer and activator of transcription-3 (STAT3) identify the photosensitizing and imaging-potential of isomeric photosensitizers derived from chlorophyll-a and bacteriochlorophyll-a” (J Med Chem, 2011)
The source made the active and inactive calls. The calls are words filed in the database; no cut-off is given here.

Assays:
BCC1 [1] = test: Induction of apoptosis in human BCC1 cells assessed as survival after 24 hrs by trypan blue assay; format: functional, cell-based
Procedure, shortened: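 BCC1 cells were loaded for 2 h in serum-free DMEM with 2-fold serial dilutions of photosensitizer. After washing, they were illuminated in serum-free medium at 37° with 665 nm dye-laser light for 9 min (3 J/cm²). Cells were then cultured 24 h in DMEM/10% FCS and trypsinized. Trypan blue-excluding cells were counted by hemocytometer and expressed relative to untreated controls.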

BCC1 [2] = test: Reduction in EGFR levels in human BCC1 cells after 9 mins by Western blotting in presence of 665 nm laser light; format: functional, cell-based
Procedure, shortened: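 BCC1 cells were incubated 2 h in serum-free DMEM with 2-fold serially diluted photosensitizer, washed, and illuminated with 665 nm light for 9 min (3 J/cm²). They were extracted immediately in RIPA buffer. Extracts (20 μg protein) were run on 6–10% SDS gels and immunoblotted for STAT3, EGFR, p38 and P-p38 with ECL detection. STAT3 crosslinking was scored as percent conversion of monomer into dimer form I.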

[3] = biological target: MAP kinase p38 (Homo sapiens) (UniProt O15264+Q15759+Q16539+P53778); test: Activation of p38 MAPK in human BCC1 cells assessed as dimerization of STAT3 after 9 mins by Western blotting in presence of 665 nm laser light; format: cell-based
Procedure, shortened: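 Subconfluent BCC1 cells, 2 h in serum-free DMEM with 2-fold serially diluted PS, then 665 nm dye-laser light for 9 min at 37°C (3 J/cm²) in serum-free medium. Cells extracted immediately and lysed in RIPA. 20 μg protein run on 6–10% SDS gels and immunoblotted for STAT3, p38/P-p38 and EGFR with ECL detection. Crosslinking given as % monomeric STAT3 converted to dimer form I.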

[4] = Drug uptake in human BCC1 cells assessed as subcellular localization at 3.2 uM after 4 hrs by HPPH fluorescence spectrophotometry; format: ADME, cell-based; conditions: bcc1, 4 h
Procedure, shortened: (§1)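 BCC1 cells incubated 30 min in serum-free DMEM with 3.2 μM or 0.2 μM PS, washed, and imaged at 640X under phase contrast or HPPH fluorescence. Cultures then kept a further 4 h in PS- and serum-free DMEM and imaged again under the same conditions to follow subcellular redistribution.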

BCC1 [5] = test: Increase in STAT3 cross linking level in human BCC1 cells assessed as dimerization of STAT3 after 9 mins by Western blotting in presence of 665 nm light
[6] = Drug uptake in human BCC1 cells assessed as subcellular localization at 3.2 uM after 4 hrs by phase contrast microscopy; format: ADME, cell-based; conditions: bcc1, 4 h; procedure, shortened: as §1
[7] = Drug uptake in human BCC1 cells at 200 nM after 30 mins by fluorescent microscopy; conditions: bcc1, 30 min, 0.2 µM
[8] = Drug uptake in human BCC1 cells assessed as deposition in mitochondria at 3.2 uM after 30 mins by HPPH fluorescence spectrophotometry; format: ADME; conditions: bcc1, 0.5 h; procedure, shortened: as §1
[9] = Drug uptake in human BCC1 cells assessed as deposition in mitochondria at 200 nM after 30 mins by HPPH fluorescence spectrophotometry; format: ADME; conditions: bcc1, 0.5 h, 0.2 µM
Procedure, shortened: (§2)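 BCC1 cells in subconfluent culture, washed and incubated 30 min in serum-free DMEM with 200 nM PS. Washed free of PS and imaged at 640X under phase contrast and HPPH fluorescence (Ex 410/40, Em 675/750 nm). Cell PS also quantified by solubilising cells and reading fluorescence (Ex 415, Em 667 nm).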

[10] = Drug uptake in human BCC1 cells assessed as deposition in mitochondria at 3.2 uM after 30 mins by phase contrast microscopy; format: ADME; conditions: bcc1, 0.5 h; procedure, shortened: as §1
[11] = Drug uptake in human BCC1 cells assessed as deposition in mitochondria at 200 nM after 30 mins by phase contrast microscopy; format: ADME; conditions: bcc1, 0.5 h, 0.2 µM; procedure, shortened: as §2
Colon 26 [12] = test: Antitumor activity against mouse Colon 26 cells xenografted in parenterally dosed BALB/c mouse assessed as tumor cure at 1 umol/kg after 24 hrs followed by illumination with 128 J/cm'2, 14 mW/cm'2 laser light measured after 60 days; format: functional
Procedure, shortened: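 Subcutaneous Colon26 tumours in BALB/c mice (10/group), dosed at 4–5 mm diameter with 1 μmol/kg PS. At 24 h, unanaesthetised restrained mice received laser light to the tumour (665, 660 or 674 nm by compound; 128 J/cm², 14 mW/cm²). Tumours measured daily (V = L·W²/2). Cure means no palpable tumour by day 60–90. Euthanasia at 400 mm³.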

[13] = system: BCC1 cells (Homo sapiens); test: Ratio of drug uptake in human BCC1 cells in serum free medium to drug uptake in human BCC1 cells in medium containing 10% fetal calf serum by fluorescent microscopy
Colon 26 [14] = test: Drug uptake in mouse Colon 26 cells at 800 nM after 24 hrs by flow cytometry; format: ADME, cell-based; conditions: colon 26, 24 h, 0.8 µM
Procedure, shortened: (§3)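 Colon26 cells seeded at 0.33×10⁶ per well and grown overnight, then given 100–800 nM PS in triplicate at 37°C, with no-PS wells for autofluorescence. Harvested by trypsin, spun cold, and run on flow cytometry (Ex 633 nm, Em 730±45 nm, 10,000 events). Value is mean fluorescence of triplicates minus autofluorescence.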

Mus musculus [15] = test: Drug uptake in BALB/c mouse xenografted with mouse Colon 26 cells at 1 umol/kg, iv after 24 hrs by fluorescence imaging; format: ADME, organism-based; conditions: in vivo
Procedure, shortened: (§4)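 BALB/c mice (3/group) with Colon26 tumours (1×10⁶ cells s.c., right axilla, grown to 4–5 mm) were shaved and given 1.0 μmol/kg PS i.v. Whole-body fluorescence imaged under ketamine/xylazine at 24, 48 and 72 h: 540/40 nm illumination, long-pass emission filter, spectral unmixing of autofluorescence. Read-out is mean intensity of a 20 mm tumour ROI (AU), mean ± SD of 3 mice.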

Mus musculus [16] = test: Drug uptake in BALB/c mouse xenografted with mouse Colon 26 cells at 1 umol/kg, iv after 48 hrs by fluorescence imaging; format: ADME, organism-based; conditions: in vivo; procedure, shortened: as §4
[17] = Photostability of the compound in 17% bovine calf serum assessed as rate of photobleaching at 6.5 uM after 20 to 22 mins in presence of light (75 mW/cm'2); format: ADME; conditions: cattle, read-out: Drug degradation
Procedure, shortened: (§5)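 Equimolar (6.5 μM) photosensitizer solutions in 17% bovine calf serum were irradiated at 75 mW/cm². Absorption spectra were recorded at successive time points, and the normalized long-wavelength absorbance was plotted against time to follow photobleaching.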

Mus musculus [18] = test: Drug uptake in BALB/c mouse xenografted with mouse Colon 26 cells at 1 umol/kg, iv after 72 hrs by fluorescence imaging; format: ADME, organism-based; conditions: in vivo; procedure, shortened: as §4
Colon 26 [19] = test: Photosensitizing activity in mouse Colon 26 assessed as cell viability at 0.0625 uM after 24 hrs followed by illumination with 665 nm laser light and 48 hrs incubation in dark by MTT assay in presence of serum; format: functional, cell-based
Procedure, shortened: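 Colon26 cells, 3×10³/well in RPMI/10% FCS, were incubated 24 h in the dark with photosensitizer at 0.3 μM or 0.0625 μM. Medium was replaced with drug-free complete medium before illumination at 0–4 J/cm², 3.2 mW/cm², at each compound's peak wavelength (660, 665 or 674 nm). After 48 h in the dark, MTT was added for the last 4 h and absorbance read at 570 nm. Four replicate wells per condition, three independent experiments.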

Colon 26 [20] = test: Drug uptake in mouse Colon 26 cells at 400 nM after 24 hrs by flow cytometry; format: ADME, cell-based; conditions: colon 26, 24 h, 0.4 µM; procedure, shortened: as §3
[21] = Drug uptake in BALB/c mouse tumor xenografted with mouse Colon 26 cells at 1 umol/kg, iv after 24 hrs by fluorescence imaging; format: ADME, organism-based, Neoplasm; conditions: in vivo; procedure, shortened: as §4
[22] = Photostability of the compound in 17% bovine calf serum assessed as decrease in rate of photobleaching at 6.5 uM after 40 mins in presence of light (75 mW/cm'2); format: ADME; conditions: cattle; procedure, shortened: as §5
[23] = Drug uptake in human BCC1 cells at 200 nM incubated for 30 mins measured after 4 to 24 hrs by fluorescent microscopy; format: ADME, cell-based; conditions: bcc1, 0.5 h, 0.2 µM

| Structure (SMILES) | Activity (BCC1 [1]) | Activity (BCC1 [2]) | Activity [3] | Activity (BCC1 [5]) | Drug uptake [9] | Drug uptake [11] | Activity (Colon 26 [12]) | Ratio [13] | further results |
| --- | --- | --- | --- | --- | --- | --- | --- | --- | --- |
| CCC1=C(C)c2cc3[nH]c(cc4nc(c5c6[nH]c(cc1n2)c(C)c6C(=O)C5)C(CCC(=O)OC)[C@@H]4C)c(C)c3C(C)OCc1cccc(I)c1 (stereo partly specified) | Dose-dependent effect | Active | Active | Active | Active | Active | 20% | 5 | Drug uptake [4]: Active; Drug uptake [6]: Active; Drug uptake [7]: Active; Drug uptake [8]: Active; Drug uptake [10]: Active |
| CCc1c(C)c2cc3nc(c4c5[nH]c(cc6nc(cc1[nH]2)C(C)=C6C(C)OCc1cccc(I)c1)c(C)c5C(=O)C4)[C@@H](CCC(=O)O)[C@@H]3C (stereo partly specified) | Dose-dependent effect | Active | Active | Active | Active | Active | inactive | 4 | Drug uptake (Colon 26 [14]): Active; Drug uptake (Mus musculus [15]): Active; Drug uptake (Mus musculus [16]): Active; degraded at 6.5 µM [17]: 50%; Drug uptake (Mus musculus [18]): Active; Activity (Colon 26 [19]): Active; Drug uptake (Colon 26 [20]): Active; Drug uptake [21]: Not Active; Stability [22]: Stable; Drug uptake [23]: Active |
